IC50, inhibition and Activity data for 1 compound are collected here from ChEMBL document CHEMBL1150309, “Design, synthesis, and biological evaluation of thiophene analogues of chalcones” (Bioorg Med Chem, 2008).

For one experiment, the system named is L1210. Kind of experiment: Antiproliferative activity against mouse L1210 cells after 2 days. The experiment is classed as functional, cell-based. The conditions noted are these: L1210, 48 h. A digest of the protocol:
(§1)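 Cells suspended at 300,000–500,000 cells/mL of culture medium and mixed 1:1 with dilutions of compound. Incubated 2 days at 37 °C, then cell number counted with a Coulter counter. IC50 is the concentration giving 50% inhibition of proliferation. Values are means from dose–response curves of at least three independent experiments.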

The next experiment concerns FM3A. Kind of experiment: Antiproliferative activity against mouse FM3A cells after 2 days. The experiment is classed as functional, cell-based. The settings on record: 48 h. The essentials: as §1
Another experiment concerns MOLT-4. Put plainly: Antiproliferative activity against human MOLT4 cells after 2 days. In kind it is functional, cell-based. The conditions noted are these: MOLT-4, 48 h. The essentials: as §1
The test system of the next experiment is CCRF-CEM. Put plainly: Antiproliferative activity against human CEM cells after 2 days. The experiment is classed as functional, cell-based. The settings on record: 48 h. A digest of the protocol:
as §1

For another experiment, the system named is HeLa. Put plainly: Antiproliferative activity against human HeLa cells after 2 days. In kind it is functional, cell-based. The conditions noted are these: 48 h. A digest of the protocol:
as §1

A short description of experiment [1]: Inhibition of bovine brain tubulin polymerization for 20 mins. Further details: species or system Bos taurus. A digest of the protocol: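 Bovine brain tubulin (10 µM) preincubated with varying compound concentrations in glutamate buffer at 30 °C, then cooled to 0 °C. GTP added and mixtures warmed to 30 °C in cuvettes while assembly was followed by turbidity. IC50 is the concentration that halves the extent of assembly after 20 min.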

The species named for another experiment is Bos taurus. Kind of experiment: Displacement of [3H]colchicine from bovine brain tubulin at 1 uM. The essentials:
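Bovine brain tubulin (1 µM) incubated with compound at 1 µM and [³H]colchicine at 5 µM. Result is reported as percent inhibition of colchicine binding.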
A general note: Displacement assays read how much labelled ligand stays bound in the presence of the test substance.

Experiment [2] has as its system K562. Put plainly: Cell cycle arrest in human K562 cells assessed as accumulation at G2/M phase at 4.0 uM after 24 hrs by flow cytometry. In kind it is functional. Background: In flow cytometry, cells or beads pass a laser one at a time.
In experiment [3] the test system is K562. Kind of experiment: Cell cycle arrest in human K562 cells assessed as accumulation at S phase at 4.0 uM after 24 hrs by flow cytometry. In kind it is functional.
In experiment [4] the test system is K562. Put plainly: Cell cycle arrest in human K562 cells assessed as accumulation at G0/G1 phase at 4.0 uM after 24 hrs by flow cytometry. The experiment is classed as functional.

By IC50 is commonly meant the point on the concentration scale where inhibition reaches its midpoint. Broadly, the inhibition is the drop in the measured response relative to a control, in per cent. Higher therefore signals strong suppression. With `COc1cc(C(=O)c2ccc(-c3ccccc3C)s2)cc(OC)c1OC`, the IC50 is 2200 nM in the experiment with L1210; 2100 nM in the experiment with FM3A; 600 nM in the experiment on MOLT-4; 1200 nM in the experiment with CCRF-CEM; 1600 nM with HeLa; 1700 nM in experiment [1]. Moreover, in the experiment listed under Bos taurus, the inhibition is 49%. Moreover, the Activity with K562 [2] is given as 85%; in the experiment on K562 [3], 23%; in the experiment on K562 [4], 15%.
